According to paper PMC11302324 (RSC Advances, 2024):

Key:
[1] = test system: colorectal carcinoma (HCT-116); experiment: In vitro cytotoxicity, MTT assay; assay type: cell-based; conditions: Homo sapiens, HCT-116, read-out: In vitro cytotoxicity IC50 HCT-116
Method in brief: (§1)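 Cells seeded at 1×10^5 cells per ml and grown 24 h at 37 °C to a monolayer, then washed twice. Two-fold dilutions of test compound in RPMI with 2% serum; medium-only control wells; doxorubicin positive control. Morphology checked, then MTT stock (5 mg ml⁻¹ in PBS) added and incubated 1-5 h (37 °C, 5% CO₂). Formazan dissolved in DMSO; OD 560 nm minus 620 nm; mean of three determinations; one-way ANOVA.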

[2] = test system: prostate carcinoma (PC-3); experiment: In vitro cytotoxicity, MTT assay; assay type: cell-based; conditions: Homo sapiens, read-out: In vitro cytotoxicity IC50 PC-3
Method in brief: as §1

[3] = test system: hepatocellular carcinoma (HepG-2); experiment: In vitro cytotoxicity, MTT assay; assay type: cell-based; conditions: Homo sapiens, HepG2, read-out: In vitro cytotoxicity IC50 HePG2
Method in brief: as §1

[4] = target: CK2 kinase (Homo sapiens, UniProt P68400); experiment: CK2 kinase enzyme inhibitory assay; assay type: biochemical
CK2 kinase, sequence (P68400 whole entry): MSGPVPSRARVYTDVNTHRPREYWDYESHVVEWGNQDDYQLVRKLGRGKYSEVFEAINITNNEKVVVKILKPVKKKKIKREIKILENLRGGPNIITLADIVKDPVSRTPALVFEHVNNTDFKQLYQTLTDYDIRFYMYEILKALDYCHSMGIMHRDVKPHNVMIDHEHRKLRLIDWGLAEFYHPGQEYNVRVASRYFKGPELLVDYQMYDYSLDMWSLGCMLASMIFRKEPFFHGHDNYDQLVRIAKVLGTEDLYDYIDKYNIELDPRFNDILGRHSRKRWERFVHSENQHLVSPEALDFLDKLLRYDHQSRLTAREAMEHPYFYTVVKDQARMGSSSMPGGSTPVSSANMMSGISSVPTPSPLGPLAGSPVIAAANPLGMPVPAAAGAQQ

[5] = test system: HepG-2, PC-3, and HCT-116 cell lines; experiment: In vitro cytotoxicity, MTT assay, stated for the three cell lines together; assay type: cell-based, human
Method in brief: as §1

In the case of `COC(=O)[C@@H](NC(=O)COc1ccc2c(C)cc(=O)oc2c1)c1ccccc1` [Compound 5c, (S)-Methyl 2-{2-[(4-methyl-2-oxo-2H-chromen-7-yl)oxy]acetamido}-2-phenylacetate], the IC50 [1] is reported as 124 ± 4.4 µM, the IC50 [2] is reported as 174 ± 1.8 µM and the IC50 [3] is reported as 154 ± 2.1 µM.

`COC(=O)[C@H](CC(C)C)NC(=O)COc1ccc2c(C)cc(=O)oc2c1` [Compound 5b, (S)-Methyl-4-methyl-2-{2-[(4-methyl-2-oxo-2H-chromen-7-yl)oxy]acetamido}pentanoate] was tested, and the IC50 [1] was 35.1 ± 2.8 µM, the IC50 [2] was 59.7 ± 4.2 µM and the IC50 [3] was 42.16 ± 0.3 µM. The IC50 [4] was 0.117 ± 0.005 µM.

`COC(=O)CNC(=O)CNC(=O)COc1ccc2c(C)cc(=O)oc2c1` [Compound 7a, Methyl 2-{2-[2-[(4-methyl-2-oxo-2H-chromen-7-yl)oxy]acetamido]acetamido}acetate] showed an IC50 [1] of 137 ± 2.4 µM, an IC50 [2] of 172.3 ± 1.4 µM and an IC50 [3] of 174 ± 3.4 µM.

Compound `COC(=O)[C@@H](NC(=O)CNC(=O)COc1ccc2c(C)cc(=O)oc2c1)c1ccccc1` [Compound 7c, (S)-Methyl2-{2-{2-[(4-methyl-2-oxo-2H-chromen-7-yl)oxy]acetamido}acetamido}-2-phenylacetate] has an IC50 [1] of 16 ± 4.1 µM, an IC50 [2] of 16.1 ± 4.6 µM and an IC50 [3] of 34.1 ± 4.2 µM. For the same compound, the IC50 [4] was 0.461 ± 0.02 µM and the “activity against CK2 kinase (in words)” value ([4]; compared with 5b) was “less active”.

`COc1cccc2c1C(=O)c1c(O)c3c(c(O)c1C2=O)C[C@@](O)(C(=O)CO)C[C@@H]3O[C@H]1C[C@H](N)[C@H](O)[C@H](C)O1` [Doxorubicin, reference compound] gave an IC50 [1] of 61.01 ± 0.3 µM, an IC50 [2] of 57.3 ± 0.6 µM and an IC50 [3] of 108 ± 0.6 µM.

`Cc1cc(=O)oc2cc(OCC(=O)NCC(=O)NN)ccc12` [Compound 6, N-(2-Hydrazinyl-2-oxoethyl)-2-[(4-methyl-2-oxo-2H-chromen-7-yl)oxy]acetamide] was tested, and the IC50 [1] was 171 ± 4.2 µM, the IC50 [2] was 168 ± 4.3 µM and the IC50 [3] was 168 ± 4.4 µM.

For `COC(=O)[C@@H](CC(C)C)NC(=O)CNC(=O)CNC(=O)COc1ccc2c(C)cc(=O)oc2c1` [Compound 9b, (R)-Methyl4-methyl-2-{2-{2-{2-[(4-methyl-2-oxo-2H-chromen-7-yl)oxy]acetamido}acetamido}acetamido}pentanoate], the IC50 [1] was 169.1 ± 0.3 µM, the IC50 [2] was 85.5 ± 0.4 µM and the “cytotoxicity towards three cell lines (in words)” value [5] was “relatively weak cytotoxicity”. For the same compound, the IC50 [3] was 298.8 ± 0.3 µM.
